This data set has as its system MS2 coat protein. As to the kind of experiment: apparent Kd, MS2 coat protein; higher = weaker binding; RNA-MaP array; FMN 200 µM where present. The essentials:
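Stalled E. coli RNA polymerase transcribed the designs on Illumina sequencing-chip clusters. SNAP-549-labelled MS2 coat protein was titrated from 0.7 or 1.5 nM, doubling to 3 µM, without and then with constant ligand, in 100 mM Tris-HCl pH 7.5, 80 mM KCl, 4 mM MgCl2, BSA, DTT, yeast tRNA and Tween-20. Per-cluster binding curves were fitted to green signal normalised to red-channel RNA signal and control-cluster median Fmax. The apparent Kd is the median of the filtered fits.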

[1] abbreviates: designed as: OFF switch for flavin mononucleotide, no ligand.
[2] abbreviates: ligand present: flavin mononucleotide, designed as: OFF switch for flavin mononucleotide.
Setting [3] is: designed as: ON switch for flavin mononucleotide, no ligand.
The mark [4] stands for this setting: ligand present: flavin mononucleotide, designed as: ON switch for flavin mononucleotide.

As usually defined, the apparent Kd is the concentration giving half-maximal binding under the conditions of the assay.

In the case of “CGGAUUAUGUGAGGAUAUAAUCGUUUCCAUUGAUUAGAAGGCACAUGAGGAUCACCCAUGUGGCAUGUAAUGCCAUGUGACGCU”, the “apparent Kd” value came out at 442 nM under setting [1] and 41.3 nM under setting [2].

As for “CGCUAAUAAAUAGUAAUAAAAGUACAGGAUAUGUUACAUGAGGAUCACCCAUGUAUUGGGUAAGAACAGAAGGGUAUAUUAGCG”, the “apparent Kd” value runs as follows: under setting [1], 153 nM; under setting [2], 115 nM.

Regarding “GUUUCGGGAGGAUAUGCGUGGAUUAUUCUCGUAUGUUGUUUACAUGAGGAUCACCCAUGUAGAAGGUCUGGAGC”, the “apparent Kd” value runs as follows: under setting [1], 193 nM; under setting [2], 300 nM.

“CUACCUUAUGAGAAGGCGAUCAUGAAACAUGAUCGAGGAUAUCAUGUAAACAUGAGGAUCACCCAUGUAUGGGUAUUAUGGUAU”: the “apparent Kd” value was 91.5 nM under setting [3] and 25.4 nM under setting [4].

Turning to “GCCUGCUGGCGAGGAUAUUCUGUGCGGUUCCGGCUCGUGUCUGUUACAUGAGGAUCACCCAUGUAGGAGAAGGUGUCUGUGGCC”, the “apparent Kd” value under setting [1] worked out at 4.75 nM and the “apparent Kd” value under setting [2] amounted to 5.01 nM.

With “UUAAUGUGAGGAUAUCAGGUGUGCUAGCGUACUGGUACAUCUGAGAAGGCACAUGAGGAUCACCCAUGUUUCUU”, the “apparent Kd” value by setting is: under setting [1], 32.7 nM; under setting [2], 110 nM.

Take “CUGCUGGAGCUUCGCUUUGGUCGUACAUGAGGAUCACCCAUGUAGGAUAUGGUAAAAUUCGCCUGCUAGAAGGAUAGAGUGGUC”: the “apparent Kd” value was found to be 67.2 nM under setting [1] and 139 nM under setting [2].

For “CGCGGACAAGAGAAGGCCAGACCUCGGAACCUGAGGCACCGCUAGGCAUGGAGGAUAUCUUGACAUGAGGAUCACCCAUGUACU”, the “apparent Kd” value under setting [3] turned out to be 665 nM and the “apparent Kd” value under setting [4] stood at 33.7 nM.

On to “AAAACAUGAGGAUCACCCAUGUAAAGAUCUGUUAAUAGAAGUGAGGAUAUACUAAAUUUUAGGUAGUAGAAGGCACUGGGUACA”, for which the “apparent Kd” value is 23.4 nM under setting [3] and 27.4 nM under setting [4].

“GGAUGUCAAAGACAUCCAUAACGAACAUGAGGAUCACCCAUGUAGGAUAUGCUACUCAAAGAGUAGCAGAAGGACAUGUGUCUU”: the “apparent Kd” value reads like this: under setting [1], 30.3 nM; under setting [2], 150 nM.

As to “GCGACGCGGGAAGGAUAUCCGCUCAGGAGUGUCUCAUGCUAACAUGAGGAUCACCCAUGUUGUCCGGAGAAGGUCCUGUCAGGC”, the “apparent Kd” value by setting is: under setting [1], 152 nM; under setting [2], 288 nM.

“CGGUGACGUGUAGGAUAUGGCGAUGGGUUUUGGCCAGAAGGACAUGAGGAUCACCCAUGUGGUAGAGGGCUGGCGGCCGCCCGU”: the “apparent Kd” value worked out at 26.5 nM under setting [1] and 60 nM under setting [2].

In the case of “CACUGCAAUGUAGGAUAUCGACUGGAAUACAGUCGAGAAGGACAUGAGGAUCACCCAUGUACUUUGAGUGAAUAAUAAGCAGUG”, the “apparent Kd” value by setting is: under setting [1], 15.9 nM; under setting [2], 59.4 nM.

As to “ACGCAACAUGAGGAUCACCCAUGUGAGGAUAUGUAAAUAGUAAACAAAUAGGAAAUGAACAGAAGGCACACCGG”, the “apparent Kd” value reads like this: under setting [1], 33.8 nM; under setting [2], 46 nM.

Take “AAGAAACAUGAGGAUCACCCAUGUAAUAAUAUGGGAGGAUAUACAAGGACAAUAGUCAAGGUAGAAGGCCUAAGAA”: the “apparent Kd” value reads like this: under setting [3], 175 nM; under setting [4], 27.5 nM.

Consider “UUUGCAACAUGAGGAUCACCCAUGUAGGAUAUCGCUAUUGUAAUCAUGAAACAUGAUUACAAUAGCGAGAAGGACAUAUGCAAA”, for which the “apparent Kd” value amounted to 7.54 nM under setting [1] and 10.4 nM under setting [2].

Take “CUACGAGCGCCACAGGAUAUACUGAGACUCACAUGAGGAUCACCCAUGUCCAAUUCUCCCAAAUAGUAGAAGGGUGACGCGCUCG”: the “apparent Kd” value under setting [3] was determined as 699 nM and the “apparent Kd” value under setting [4] was 53.3 nM.

Consider “GAUCCUUCUGUUAGGAUAUGCUUUGGGCUUCCGCAGCAGAAGGAACAUGAGGAUCACCCAUGUCAAAUAACAUC”, for which the “apparent Kd” value by setting is: under setting [1], 21.4 nM; under setting [2], 22.8 nM.

Regarding “CCGGAAAGGGAGGAUAUAGGAGUCGAUAGACACCUAGAAGGCCUGACAUGAGGAUCACCCAUGUGUCCUACCGG”, the “apparent Kd” value runs as follows: under setting [1], 15 nM; under setting [2], 25 nM.

On to “AUAAUAAUAUAAGGAUAUACGUCACUGCGUCAGCAGUGUGGUAAGAUCACAUGAGGAUCACCCAUGUAGAAGGAUAAAUUAAAU”, for which the “apparent Kd” value by setting is: under setting [1], 12.4 nM; under setting [2], 9.22 nM.

Consider “GCUGCAUAGGCAGGAUAUGCAAGAAUUGAAAUAAAAUAUAAUAAAUGAACAUGAGGAUCACCCAUGUAGAAGGGCCUGUGCAGU”, for which the “apparent Kd” value is, setting by setting: under setting [1], 20.8 nM; under setting [2], 21.4 nM.

For the sequence “UAUAUGUCAGGAUAUCGAUUGGAAUGGAAUUUAGUUUUGGUCGAGAAGGGACAUGAGGAUCACCCAUGUUCCUC”, the “apparent Kd” value runs as follows: under setting [1], 30.9 nM; under setting [2], 134 nM.

Turning to “GCAGGAAAACUUGGUACAUGAGGAUCACCCAUGUAAAGCGGCAGAAGGGCGAUGUUAUGUAUAACGCAGGAUAUGCAGCGGAAU”, the “apparent Kd” value came to 46.4 nM under setting [3] and 18.1 nM under setting [4].

As for “ACAUGAGGAUCACCCAUGUGAAAGAAAUGGCUGACUUUGAGCUAGGAUAUUUGUGCAUAUCAAACGAAGAAGGAGCAUUACUGG”, the “apparent Kd” value was 22.2 nM under setting [1] and 21 nM under setting [2].

For “CUCAUGUGAGGAUAUGCUGCUCGUCACGAAAGUGAUGAGUAGCAGAAGGUACAUGAGGAUCACCCAUGUAAAUA”, the “apparent Kd” value under setting [1] was 98.9 nM and the “apparent Kd” value under setting [2] was 18.8 nM.

In the case of “AAUAAUUAGUAAGGAUAUACUAGUGGUUAGCUUGUAGAAGGUACAGUCUUAUGUAUAACAAAUUAACAUGAGGAUCACCCAUGU”, the “apparent Kd” value under setting [3] came out at 10.6 nM and the “apparent Kd” value under setting [4] was determined as 8.19 nM.

As for “UAAAAGGCAGGAUAUGCAGGUGACCCGACUCGCCGGGCUAAACAUGAGGAUCACCCAUGUAGAAGGGCCAAAAG”, the “apparent Kd” value reads like this: under setting [1], 15.7 nM; under setting [2], 43.6 nM.

On to “UUGCCUCAGAACAUGAGGAUCACCCAUGUGCUGCGGGCAACGUAGGAUAUGAUGGUAUGAUACCGUCAGAAGGAUGAUGGUACC”, for which the “apparent Kd” value under setting [3] was 5.86 nM and the “apparent Kd” value under setting [4] came to 5.32 nM.

Consider “AAACAUGUCCGAGGAUAUCUGGAAACAUUUUCAAGAGAAGGCGGACAUGAGGAUCACCCAUGUCUCUCCUCAUCCAAUCCAAGU”, for which the “apparent Kd” value runs as follows: under setting [1], 9.36 nM; under setting [2], 46.4 nM.

“GCGUAUUACGCAGGAUAUCCUUAUAUACAUGAGGAUCACCCAUGUUUUUUCGGAGAAGGGCGUAUGGGAUUUAAGAAUCAACAA”: the “apparent Kd” value under setting [3] is 11.2 nM and the “apparent Kd” value under setting [4] turned out to be 4.31 nM.

As to “AGCGGAGACAUGAGGAUCACCCAUGUCAGUGCCGGCGAUACCAGAAGGCCCGGCGGGCCUCGCCGGGAGGAUAUGGGUUCAACA”, the “apparent Kd” value by setting is: under setting [3], 13.1 nM; under setting [4], 8.39 nM.

For “GUAGCUAUCGGAGGAUAUUCAUACUGGAAACGGACAUGAGGAUCACCCAUGUGGCGAAAGCCUUGGGAGAAGGUCGAUAGCUAC”, the “apparent Kd” value runs as follows: under setting [3], 177 nM; under setting [4], 10.1 nM.

Regarding “AAAAAAAAAACUCAGGAUAUAGAUUGUAGAACAUGAGGAUCACCCAUGUAGUGAAAGAAGAGAGACUAGAAGGGAGUAAAAAAAAA”, the “apparent Kd” value by setting is: under setting [3], 85.7 nM; under setting [4], 74.7 nM.

Turning to “CGCGAAUUACAGAAGGGACAAGGGAUAAAACCCAGGUCUUGCAGUAGACAUGAGGAUCACCCAUGUCAGGAUAUGUAGAGAGUU”, the “apparent Kd” value runs as follows: under setting [1], 17.2 nM; under setting [2], 95.5 nM.

Turning to “AGAAAACGAGGAUAUACGUGCAUAUUCUCGCCCAAUGGGCAACAUGAGGAUCACCCAUGUAGAAGGCGUAAAGA”, the “apparent Kd” value is 37.4 nM under setting [1] and 71.7 nM under setting [2].

As to “ACAUGAGGAUCACCCAUGUGAACAUAGGAUAUUGGUGAUCAGGCAUGUUAUACAGGAUAUGUCUGCGAGAAGGAUGCACGUUGC”, the “apparent Kd” value stood at 567 nM under setting [3] and 341 nM under setting [4].

These data come from the EternaBench riboswitch data.
